Assay outcomes: PubChem BioAssay, several laboratories
Only some compounds are listed: those with a hit (about 1.6% of all), similar ones and a draw of the others.
NOD2-RIPK2 inh – blocks binding of human NOD2 to RIPK2. CHO BLA complementation NOD2-RIPK2, CCF4 ratio. inhibition, % at 4.98 µM. 360,000 compounds, 0.38% hits; in the data active = inhibition above about 21%;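 also: 0% = vehicle only and 100% = reference blocker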
Dynein transport – dynein cargo transport inhibition; 3617.4 mouse cells, GR-EGFP nuclear translocation imaging; test concentration mostly 20 µM; stimulated with dexamethasone, 1 µM; hits give low values; z-score, hits read low; 220,000 compounds, 0.47% hits; AID 1381;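 active = plate z-score of nuclear minus cytoplasmic receptor signal below a set negative limit, without overly bright fluorescence or cell loss, cut at about -3.5 in these data, passing the limit was not always enough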;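 also: z-score of nuclear minus cytoplasmic ring GR-EGFP intensity difference per well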
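medium = tetracycline-free induction medium containing charcoal-stripped FBS | probe or stimulus = dexamethasone, 1.0 µM final | timing = 48 h induction, then 1 h compound, then 30 min agonist, 37 °C | detection = automated 10x imaging of fixed Hoechst-stained cells | read-out basis = nuclear versus cytoplasmic GR-EGFP signal, averaged per well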
TLR9-MyD88 inh – inhibitors of human TLR9-MyD88 binding; Q9NR96+Q99836; inhibition, % at 4.98 µM; 340,000 compounds, 0.21% hits; CHO BLA complementation TLR9-MyD88, CCF4 FRET ratio;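 active = inhibition above the mean over all tested compounds plus 3 SD, cut at about 21% in these data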;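 also: 0% = DMSO only wells and 100% = clavulanate BLA inhibitor control wells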
B2AR ag – activates human beta-2 adrenergic receptor causing internalization; response, % (concentration not given with the values); 340,000 compounds, 0.43% hits; AID 504454; Am2.2-beta2AR cells, FAP receptor internalization, flow cytometry;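 active = response above a set limit, near 3 SD of response in nonfluorescent compounds, cut at about 42% in these data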
ABHD5 PLIN5 PPI – blocks binding of human ABHD5 to perilipin-5; Q00G26+Q8WTS1; Split G. princeps luciferase complementation, luminescence, 4 h; inhibition, % at 4 µM; 360,000 compounds, 0.78% hits; AID 602281;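 active = inhibition above the mean inhibition across every tested compound plus 3 SD, cut at about 22% in these data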;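 also: 0% = DMSO only wells and the 100% control is not disclosed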
Target sequence (Q00G26 whole entry, looked up): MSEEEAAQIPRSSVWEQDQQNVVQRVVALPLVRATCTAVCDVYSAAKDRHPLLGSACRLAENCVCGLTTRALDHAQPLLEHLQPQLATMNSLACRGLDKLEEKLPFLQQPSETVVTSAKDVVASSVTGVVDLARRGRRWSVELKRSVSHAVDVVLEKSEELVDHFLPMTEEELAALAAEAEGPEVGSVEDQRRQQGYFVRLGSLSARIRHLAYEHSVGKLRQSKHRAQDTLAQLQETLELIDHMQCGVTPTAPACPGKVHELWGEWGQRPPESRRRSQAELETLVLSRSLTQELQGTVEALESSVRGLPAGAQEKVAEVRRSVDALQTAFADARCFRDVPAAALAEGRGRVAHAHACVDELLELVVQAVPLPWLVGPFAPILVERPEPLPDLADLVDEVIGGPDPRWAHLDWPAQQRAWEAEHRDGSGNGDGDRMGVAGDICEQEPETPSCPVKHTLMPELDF
Target sequence (Q8WTS1 whole entry, looked up): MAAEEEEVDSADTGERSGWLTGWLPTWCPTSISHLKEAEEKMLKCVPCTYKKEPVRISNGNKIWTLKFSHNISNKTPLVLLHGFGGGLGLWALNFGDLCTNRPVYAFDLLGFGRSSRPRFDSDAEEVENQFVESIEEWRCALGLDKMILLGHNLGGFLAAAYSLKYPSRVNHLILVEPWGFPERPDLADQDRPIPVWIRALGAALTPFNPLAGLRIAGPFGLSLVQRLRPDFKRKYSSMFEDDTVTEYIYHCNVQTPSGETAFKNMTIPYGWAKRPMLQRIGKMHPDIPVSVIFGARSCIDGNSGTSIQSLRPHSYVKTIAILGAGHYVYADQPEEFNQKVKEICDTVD
TLR4 MyD88 comp – TLR4-MyD88 interaction inhibition in cells | HeLa CL3-4 TLR4/MyD88 BLA complementation, FRET ratio | 200,000 compounds, 0.18% hits | inhibition, % at 8.4 µM; in the data active = inhibition above about 25%;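 also: 0% = vehicle and 100% = reference inhibitor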
Dynein confirm – dynein cargo transport inhibition, confirmation; 1,000 compounds, 69% hits; 3617.4 GR-EGFP nuclear translocation imaging, dexamethasone-induced; shares compounds with Dynein transport; AID 463116; calls only at 20 µM;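 active = inhibition of receptor movement into the nucleus at or above a set limit in both runs, with normal cell brightness and cell count; inconclusive = limit reached in only one run, brightness and count normal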;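 also: dexamethasone at 1 µM final in well for 30 min; nuclear minus cytoplasmic GR-EGFP mean intensity difference in channel 2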
Active calls of the source: *; i = inactive; u = inconclusive; x = not tested or not shown; + = active, no number.

SMILES	NOD2-RIPK2 inh	Dynein transport	TLR9-MyD88 inh	B2AR ag	ABHD5 PLIN5 PPI	TLR4 MyD88 comp	Dynein confirm
O=C(Sc1ccccc1)c1cccc(Cn2cc(C(F)(F)F)ccc2=O)c1	-3	-3.9*	x	0	-11	x	+
CCC(=O)N1CCN(c2ccc(NC(=O)c3ccc([N+](=O)[O-])o3)cc2Cl)CC1	20	-5*	7	24	-1	6	+
O=C(NCC(c1cccs1)N1CCOCC1)c1ccccc1NS(=O)(=O)c1cccc([N+](=O)[O-])c1 (configuration not stated)	-4	-1.1	3	1	-4	1	x
Cc1cccc(N(C)S(=O)(=O)c2ccc(-c3cnc(C4CC4)o3)cc2)c1	10	x	1	23	-2	x	x
O=S(=O)(c1cccc2ccccc12)N1CCC2CC1c1cc(-c3ccc4c(c3)OCO4)ccc12 (configuration not stated)	-3	x	x	x	-1	x	x
Nc1c(C(=O)C2CC2)sc2nc(-c3ccccc3)cc(C(F)(F)F)c12	-1	-6.1	16	-576	1	8	i
Cc1ccc(OCCC(=O)OCC(=O)Nc2ccccc2)cc1	0	x	-13	8	15	x	x
COc1cccc(-n2nnnc2S(C)(=O)=O)c1	49*	-4.5*	22*	32	68*	7	+
CC1CCCC(NC(=O)/C=C/c2c(F)cccc2Cl)C1C (configuration not stated)	-3	x	4	4	3	x	x
COc1ccc(C(=O)C(CN2CCOCC2)c2ccccc2)cc1 (configuration not stated)	11	-3.4	-12	5	19	7	x
CC(C)COc1cc(=O)[nH]c(SCC(C)C)n1	-6	-4.2*	-3	10	-2	-6	i
CC(=O)n1cc(N(C(=O)CCl)c2ccc(C)cc2)c2ccccc21	4	-6*	5	-162	11	x	+
CCN(CC)CCCNC(=O)c1ccc2c(Cl)c3c(nc2c1)CCCC3	1	-3.9*	15	11	9	-3	+
CN1CCN(C2=C(Cl)C(=O)C(c3cnc(N4CCCCC4)s3)=C(Cl)C2=O)CC1	8	-4.7*	4	8	3	-1	+
COc1ccc(C(=O)N2CCN(c3ccc(NC(=O)c4ccco4)cc3)CC2)cc1	-5	x	1	-6	-5	x	x
O=C(NC1CCCCC1)C(c1cccnc1)N(C(=O)CCl)c1cccc(Cl)c1 (configuration not stated)	-4	-4.3*	-2	35	10	17	+
N#Cc1nccnc1S(=O)(=O)c1cccs1	x	-5.6*	x	19	x	x	+
COc1ccccc1NS(=O)(=O)c1cc([N+](=O)[O-])ccc1N/N=C/c1sc(N2CCOCC2)nc1-c1ccccc1	0	-12	-2	-367	-1	14	i
CCOc1ccc(C(=O)/C=C/c2cc(OC)c(OC)c(OC)c2)cc1	-6	-4.2*	-5	11	4	7	+
COc1ccc(CNC(=O)Cn2nnc3ccccc3c2=O)cc1	0	-5.3*	-6	-16	0	x	i
COc1ccc(N=C2S/C(=C\c3ccc(N4CCOCC4)o3)C(=O)N2CCc2c[nH]c3ccccc23)cc1	33*	-9.1	0	-499	72*	4	+
C=C(C(=O)c1ccccc1)C(C(=C)C(=O)c1ccccc1)c1ccc(OC)cc1	-17	-3.8*	5	3	-2	x	+
Cc1nc2c(ccc3nc(NC(=O)c4ccc(S(=O)(=O)N(C)C)cc4)sc32)s1	-1	-4.1*	-1	5	-3	-11	i
CCCCNC(=O)/C(=C\c1ccc([N+](=O)[O-])o1)NC(=O)c1ccccc1	-3	2.3	-10	-1	3	-12	x
CCOC(=O)CCCCCC(=O)Nc1ccc2c(c1)C(=O)N([C@H](C)CO)C[C@H](C)[C@@H](CN(C)S(C)(=O)=O)OCCCC[C@@H](C)O2	-7	x	-31	x	-8	x	x
SMILES	NOD2-RIPK2 inh	Dynein transport	TLR9-MyD88 inh	B2AR ag	ABHD5 PLIN5 PPI	TLR4 MyD88 comp	Dynein confirm
Cc1cccc(N2CCN(C(=O)Cn3sc4nc(C)cc(C)c4c3=O)CC2C)c1 (configuration not stated)	23*	-4.4*	16	29	82*	-6	u
COc1cccc(C(=O)C(C#N)=C(SC)SC)c1	-5	-4.5*	-5	21	8	x	+
CN(C(=O)COC(=O)c1nc(Cl)c(Cl)c(Cl)c1Cl)C1CCS(=O)(=O)C1 (configuration not stated)	15	-4.6*	19	6	5	0	+
COc1ccc(NC(=O)Nc2ccc(OCc3ccccc3)cc2)cn1	-2	x	-8	14	-11	x	x
Cc1nc2ccccc2c(=O)n1/N=C/c1ccc([N+](=O)[O-])o1	x	-4*	x	x	x	x	+
CCCCCCCCN1C(=O)[C@H](CC(=O)NCc2ccc(OC)c(OC)c2)C[C@@]2(C(=O)OC)CC(C)(C)CC=C12	9	x	x	x	2	x	x
CN(C)c1ccc(/C=C2\N=C(c3ccc(Cl)c([N+](=O)[O-])c3)NC2=O)cc1	-3	-4.5	4	x	4	1	+
CC1(NC(=O)Nc2cccc(Br)c2)CCS(=O)(=O)C1 (configuration not stated)	1	x	1	2	2	x	x
Cc1ccccc1-n1nnnc1Sc1nnnn1-c1ccccc1	-1	-5.1*	-5	1	9	-1	+
CCOC(=O)[C@@H]1[C@H]2COc3ccc(Br)cc3[C@@H]2N2C(=O)N(c3ccc(OC)cc3)C(=O)[C@@]12C	-13	x	-3	-2	5	x	x
CC(C(=O)NCc1ccccc1)n1c(-c2ccc3c(c2)CCO3)nc2ccccc21 (configuration not stated)	-4	x	x	x	-3	x	x
CN(C)c1ccc(/C=C2\CCC/C(=C\c3ccccc3)C2=O)cc1	-4	-6.3	17	-10	5	13	i
COCCNC(=O)/C(C#N)=C/C=C/c1ccccc1[N+](=O)[O-]	1	-3.5*	-12	12	0	-8	+
COc1ccc(CCNC(=O)CSc2nc3c(sc(=S)n3-c3ccccc3)c(=O)[nH]2)cc1OC	5	x	-1	x	0	x	x
COc1ccc(C(C(=O)NC2CCCC2)n2c(-c3cccs3)nc3ccccc32)cc1 (configuration not stated)	1	x	x	x	-5	x	x
COc1ccccc1N1CCN(C(=O)CCCn2c(=O)[nH]c3ccsc3c2=O)CC1	-3	-0.16	-11	-7	0	-2	x
Cc1cn([C@H]2C[C@H](O)[C@@H](CNCC3=Cc4cc(O)ccc4OC3)O2)c(=O)[nH]c1=O	-4	x	-1	x	6	x	x
CCN(CC)c1ccc(/C=C/C(=O)c2cccnc2)cc1	-18	0.48	0	14	12	-15	x
COc1ccc(OC)c(NC(=O)c2sc3nc(Cc4ccccc4)cc(C(F)(F)F)c3c2N)c1	0	2	-1	-4	-4	-3	x
